Source: publication PMC5855380 (Pharmacognosy Research, 2018)
Converted amounts (≈) assume the structure as drawn.

Tested on: HDFn cells
Test: PrestoBlue cell viability assay, HDFn
Assay type: cell-based
Conditions: Homo sapiens, 96 h, read-out: IC50 (half maximal inhibitory concentration), HDFn
Procedure, shortened: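 HDFn cells grown in DMEM with 10% FBS and 1X antibiotic-antimycotic (37°C, 5% CO2); seeded at 1×10^4 viable cells/well and attached overnight. Test compound (DMSO stock, 0.1% final DMSO) added in two-fold dilutions, 50–0.39 µg/mL final, for 4 days. PrestoBlue 2 h; absorbance 570 nm normalized to 600 nm. Untreated, Zeocin and media-only background wells. Triplicates; IC50 from dose-response curves.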

`CC(C)=CCC/C(C)=C/CC/C(C)=C/CC/C=C(\C)CC/C=C(\C)CCC=C(C)C` [Compound 3, squalene] showed an IC50 of 0.1 µg/mL (≈ 0.243 µM).

Compound `CC1(C)CC[C@]2(C(=O)O)CC[C@]3(C)C(=CC[C@@H]4[C@@]5(C)CC[C@H](O)C(C)(C)[C@@H]5CC[C@]43C)[C@@H]2C1` [Compound 2, oleanolic acid] has an IC50 of 29.5 µg/mL (≈ 64.6 µM).
